Cardio protect = cardioprotection against H2O2-induced cell death, primary screen, uHTS, H9c2 cells, ATPLite luminescence | H9c2 cardiomyocytes, H2O2 injury protection, 2 h | protection from H2O2 cell death, % at 20 µM | 360,000 tested, 0.63% active;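 active = compounds giving at least 50% protection of heart cells from peroxide-induced death in the single-dose screen, raw or plate-pattern-corrected value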
UPR CHOP act = activators of apoptotic CHOP UPR arm, primary screen, cell-based, CHO-CHOP luciferase reporter, luminescence, uHTS | UPR activation; percent of tunicamycin response over DMSO baseline | activation, % at 10 µM | 330,000 tested, 0.34% active | AID 449763, 2010;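 active = at 10 µM dose, activation of 40% or more, normalized to positive control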
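Test system: CHO CHOP reporter cells. Input: 500 CHO-CHOP cells per well. Medium: F12 with 10% FBS. Technique: luciferase luminescence. Measure: percent activation relative to tunicamycin control. Dosing: 10 µM compound, 0.5% DMSO. Timing: 16-18 h cell attachment, then 6 h compound exposure, 37 °C.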
hiPSC survival = enhancers of single-cell hiPSC survival, primary screen, ATPlite luminescence; 100% = ROCK inhibitor wells, 0% = DMSO; survival enhancement, % at 20 µM; 360,000 tested, 0.044% active; AID 602274, 2012; in the data active = survival enhancement above about 18%;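 also: cells exposed to compounds for 16 hours before the ATP read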
CHOP inh = inhibitors of CHOP promoter induction, primary screen, cell-based, unfolded protein response, luciferase reporter | CHO-K1 CHOP-promoter luciferase, tunicamycin-induced, 15-18 h | inhibition, % at 10 µM | 220,000 tested, 3.8% active | AID 2732, 2010;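 active = compounds that reduced the stress-induced luciferase reporter signal by more than about 70% of percent inhibition, limit read from the data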
XBP1 UPR activ = activators of adaptive XBP1 UPR arm, primary screen, cell-based, CHO-XBP1 luciferase reporter, luminescence, uHTS; activation, % at 20 µM; IRE1-XBP1 UPR activation; percent of tunicamycin response, DMSO as zero; AID 463104, 2010; 330,000 tested, 0.33% active;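 active = versus positive control, 20 µM dose yields 30% or more activation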
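Material: IRE1-XBP1 luciferase reporter CHO line / Quantity: one thousand reporter cells per well / Buffer or medium: F12 with 10% serum / Compound: 20 µM single concentration, DMSO 1% / Times: 6 h treatment, 37 °C / Detection: Steady-Glo luciferase glow luminescence, 10 min after reagent addition / Benchmarks: tunicamycin high, DMSO low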
Numbers stand for hits; . = inactive; / = not tested or not shown. The full list was thinned out, with hits kept by preference.

SMILES	Cardio protect	UPR CHOP act	hiPSC survival	CHOP inh	XBP1 UPR activ
CC(C)(O)C#Cc1ccc([C@@H]2C[C@H]3CN(c4ccccc4)C(=O)[C@]34CCCN24)s1	.	.	.	95	.
O=C(/C=C/c1ccc(Cl)c([N+](=O)[O-])c1)Nc1cccc(NC(=O)c2ccco2)c1	88	.	.	.	.
c1ccc(Sc2cnc3ccccc3n2)cc1	.	.	.	.	.
COc1cc(C)ccc1S(=O)(=O)NC(=O)C1(C)CCN1C(=O)COc1ccc(Cl)cc1 (stereo not given)	.	/	.	/	/
CCOc1ccccc1N1CC(O)=C(c2nc3ccccc3s2)C1=N	95	.	.	/	.
CCOC(=O)c1nnn2c1nc(SCC(C)=O)c1ccccc12	.	.	.	.	.
O=C/C(=C\Nc1ccccn1)c1nc2cc(Cl)ccc2o1	55.7	.	.	.	.
Cc1cc2nc(C(C)(C)C)c(Cc3ccccc3C(F)(F)F)n2c(C)c1Br	/	/	.	/	/
COc1cccc(NCc2cc(=O)oc3cc(-c4ccccc4)c(O)cc23)c1	.	.	.	82	.
CCn1c2ccccc2n2c(=O)c(=O)n(CC(=O)Nc3ccc(C(C)C)cc3)nc12	.	.	.	87	.
c1ccc(C2=Nn3c(nnc3-c3cc(-c4ccccc4)n[nH]3)SC2)cc1	.	.	.	.	.
Cc1ccccc1OCCCc1c(C)n[nH]c1C	.	.	.	.	.
Cc1ccccc1CCN(C(=O)Cn1nnc2ccccc21)C(C(=O)NCC1CCCO1)c1nc2ccccc2n1C (stereo not given)	.	.	.	82.1	.
CN1CCN(CCCNC(=O)c2ccc(/C=C3\Oc4ccccc4N(Cc4ccccc4F)C3=O)cc2)CC1	.	.	.	/	.
COc1ccc(-c2nc(N)n(C(=O)Cc3ccccc3)n2)cc1	.	.	.	.	.
O=C(c1ccccc1)c1c[nH]c(C(=O)C(Cl)(Cl)Cl)c1	.	.	.	.	.
Cc1ccc2cc(CN(Cc3ccc(F)cc3)Cc3nnnn3C3CCCC3)c(=O)[nH]c2c1	.	.	.	84	.
N#CC1=C(N)OC2=C(CCc3ccccc32)C1c1ccccc1 (stereo not given)	.	.	.	100.5	.
Clc1ccccc1-c1nc(N/N=C/c2cccnc2)c2ccccc2n1	78.3	.	.	.	.
COc1cccc(N2CCN(c3ncnc4c3cnn4-c3ccc(C)cc3C)CC2)c1	.	.	.	98.4	.
COc1ccc(NC(=S)Nc2cc(-c3ccccc3)[nH]n2)cc1Cl	.	.	.	77.9	.
NC(=O)Cc1ccc(C(=O)CSc2nnc(-c3ccncc3)n2C2CC2)s1	.	.	.	/	.
CC(C)(C)c1ccc(OCC(=O)O/N=C(\N)c2ccncc2)cc1	.	.	.	/	.
COc1ccccc1[C@@]1(C)ON(c2ccccc2C(F)(F)F)C1=O	.	.	.	/	.
OC[C@H]1O[C@@H](n2cnc3cncnc32)[C@H](O)[C@@H]1O	/	/	/	.	/
SMILES	Cardio protect	UPR CHOP act	hiPSC survival	CHOP inh	XBP1 UPR activ
CC(=O)Nc1ccc(N/C=C(\C=O)c2nc3ccccc3o2)cc1	.	.	.	.	.
CC(C)C(=O)N1CCCC1(C)C(=O)Nc1ccccc1 (stereo not given)	.	/	.	/	/
Cc1ccc(OCCCCn2cnc3ccccc32)cc1	.	.	.	.	.
CCCCOC(=O)Nc1ccc(C(=O)OCCC)cc1	.	.	.	86	.
COc1ccc2nc3ccccc3nc2c1NC(=O)c1ccc(Cl)cc1	.	.	.	.	.
Cc1ccc(-c2nc(P(=O)(c3ccccc3)c3ccccc3)c(N3CCOCC3)o2)cc1	.	.	.	.	.
O=C1C=C(N(CCO)Cc2ccccc2)c2ccccc2C1=O	.	/	.	89.4	/
Cc1ccc(/C=N/N2CCN(Cc3cccc4ccccc34)CC2)o1	.	.	.	72	.
CCCNC(=O)c1cc(Cl)c(NC(=O)C2=CSCCO2)cc1OC	.	.	.	/	.
CCc1nc2ccc(C(=O)Nc3cccc(NS(C)(=O)=O)c3)cn2c1N(CC)CCOC	.	/	.	/	/
CCCn1c(SCC(=O)Nc2nc3c(s2)CCCC3)nc2c1c(=O)n(C)c(=O)n2C	.	.	.	71	.
Cc1cccc(OCCn2nc(C(=O)O)c3ccccc3c2=O)c1	73	.	.	85	.
COc1ccc(C=NNC(=S)Nc2ccc(F)cc2)cc1OC	.	/	.	/	/
c1ccc(-c2sc3ccccc3c2-c2ccc(OCCN3CCCCC3)cc2)cc1	.	.	.	/	.
Oc1nc(Nc2ccc(Cl)cc2Cl)sc1/C=C1\C=Nc2ccccc21	.	.	.	73	.
O=C1COc2ccc(C(=O)COC(=O)c3sc4ccccc4c3Cl)cc2N1	.	.	.	.	47
CCCCCC(=O)OCc1ccc(C2=CC(=O)CC(C)(C)C2=O)cc1	.	/	.	/	/
COc1ccc(-c2cc(C(F)(F)F)c(C#N)c(SCC(=O)Nc3ccccc3C#N)n2)cc1	/	.	/	.	.
O=C(OCc1ccc(Cl)cc1)c1cnccn1	.	.	.	82	.
Cc1cc(C(=O)N/N=C/c2cc(Br)cc(Br)c2OC(=O)c2cccc(F)c2)n[nH]1	82.7	.	.	92.2	.
O=C(CN1CCN(c2ccccn2)CC1)Nc1ccccc1C(=O)Nc1ccccc1	.	.	.	/	.
Oc1c(Cl)cc(Cl)cc1/C=N/Nc1ncc(Br)cn1	58.6	.	.	.	.
Cn1c(C(C#N)C(=O)Cc2cccc3ccccc23)nc2ccccc21 (stereo not given)	.	.	.	75	.
COc1cc(OC)cc(C(=O)Nc2nnc(NC(=S)Nc3ccccc3)s2)c1	.	.	.	107.7	.
O=C(Nc1cccc(S(=O)(=O)Nc2ccc(Cl)cc2)c1)c1ccc(Cl)nc1	.	.	.	72.7	.

Assay outcomes: PubChem, several laboratories
